In paper PMC4263960 (Pediatric blood & cancer, 2013):
Where two headings read alike, the source gives them in different places.

Assays:
[1] = test system: CHLA-258 cell line; assay: DIMSCAN in vitro cytotoxicity testing, CHLA-258; format: cell-based
Outline: (§1)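 Test compound incubated with cells of a 24-line pediatric cancer panel for 96 h at 0.1 nM to 1 μM, then assessed by DIMSCAN. Relative IC50 (rIC50) derived per line. Panel comparison value is the panel rIC50 divided by the rIC50 of each cell line.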

[2] = test system: NALM-6 cell line; assay: DIMSCAN in vitro cytotoxicity testing, NALM-6; format: cell-based
Outline: as §1

[3] = test system: OS-1 osteosarcoma xenograft; assay: PPTP in vivo xenograft testing, OS-1; design: species or system mice
[4] = test system: Rh28 ALV rhabdomyosarcoma xenograft; assay: PPTP in vivo xenograft testing, Rh28; design: species or system mice
[5] = test system: TC-71 cell line; assay: DIMSCAN in vitro cytotoxicity testing, TC-71; format: cell-based
Outline: as §1

[6] = Human pharmacokinetics of eribulin; format: in vivo, humans; details: plasma, intravenous, 1.4 mg/m2
[7] = test system: BT-28 medulloblastoma xenograft; assay: PPTP in vivo xenograft testing, BT-28; design: species or system mice
[8] = test system: OS-17 osteosarcoma xenograft; assay: PPTP in vivo xenograft testing, OS-17; design: species or system mice
[9] = test system: MLL-7 tertiary infant precursor B-ALL xenograft; assay: PPTP in vivo xenograft testing, MLL-7; design: species or system mice
[10] = test system: CHLA-136 cell line; assay: DIMSCAN in vitro cytotoxicity testing, CHLA-136; format: cell-based
Outline: as §1

[11] = test system: SK-NEP-1 Ewing xenograft; assay: PPTP in vivo xenograft testing, SK-NEP-1; design: species or system mice
[12] = test system: RS4;11 cell line; assay: DIMSCAN in vitro cytotoxicity testing, RS4; format: cell-based
Outline: as §1

[13] = test system: Kasumi-1 cell line; assay: DIMSCAN in vitro cytotoxicity testing, Kasumi-1; format: cell-based
Outline: as §1

[14] = test system: ALL-8 ALL T-cell xenograft; assay: PPTP in vivo xenograft testing, ALL-8; design: species or system mice
[15] = test system: SJ-GBM2 cell line; assay: DIMSCAN in vitro cytotoxicity testing, SJ-GBM2; format: cell-based
Outline: as §1

[16] = test system: ALL-7 ALL B-precursor xenograft; assay: PPTP in vivo xenograft testing, ALL-7; design: species or system mice
[17] = test system: Rh10 ALV rhabdomyosarcoma xenograft; assay: PPTP in vivo xenograft testing, Rh10; design: species or system mice
[18] = test system: D645 glioblastoma xenograft; assay: PPTP in vivo xenograft testing, D645; design: species or system mice
[19] = test system: Rh18 EMB rhabdomyosarcoma xenograft; assay: PPTP in vivo xenograft testing, Rh18; design: species or system mice
[20] = test system: NB-1691 neuroblastoma xenograft; assay: PPTP in vivo xenograft testing, NB-1691; design: species or system mice
[21] = test system: NB-1643 cell line; assay: DIMSCAN in vitro cytotoxicity testing, NB-1643; format: cell-based
Outline: as §1

[22] = intravenous dose of 2 mg/kg; different mouse strain; cited from earlier work
[23] = 1 mg/kg IP Q4Dx3 repeated at Day 21
[24] = 1.5 mg/kg IP Q4Dx3 repeated at Day 21

With `C=C1C[C@@H]2CC[C@@]34C[C@H]5O[C@H]6[C@@H](O3)[C@H]3O[C@H](CC[C@@H]3O[C@H]6[C@H]5O4)CC(=O)C[C@@H]3[C@@H](OC)[C@@H](C[C@H](O)CN)O[C@H]3C[C@H]3O[C@@H](CC[C@@H]1O2)C[C@@H](C)C3=C` [Eribulin] the IC50 ([1]; 96 h, read-out: rIC50) was 0.5 nM, the “Panel rIC50/Line rIC50” value ([1]; CHLA-258) was 0.54 and the Relative in/out% ([1]; CHLA-258) was −84%. For the same molecule, the “Ymin % (observed)” value ([1]; CHLA-258) was 6.29%, the IC50 ([2]; Homo sapiens, NALM-6, 96 h, read-out: rIC50) was 0.59 nM and the “Panel rIC50/Line rIC50” value ([2]; NALM-6) was 0.46. For the same molecule, the Relative in/out% ([2]; NALM-6) was −99%, the “Ymin % (observed)” value ([2]; NALM-6) was 0.03% and the Response activity ([3]; 1 mg/kg IP) was “High (A high level of activity is indicated by a score of 6 or more)”. The T/C volume activity ([3]; 1 mg/kg IP) was “Low (Low activity = T/C >0.45)”, the “EFS T/C” value [3, 23] was over 1.5 and the “Median final RTV (CD45%)” value [3, 23] was 0.4. The “Tumor volume T/C” value ([3]; 1 mg/kg IP, Day 21 or earlier) was 0.64, the EFS activity ([4]; 1 mg/kg IP) was “High (High activity requires: (a) an EFS T/C >2; (b) a significant difference in EFS distributions, and (c) a net reduction in median tumor volume for animals in the treated group at the end of treatment as compared to at treatment initiation)” and the Response activity ([4]; 1 mg/kg IP) was “High (A high level of activity is indicated by a score of 6 or more)”. For the same molecule, the T/C volume activity ([4]; 1 mg/kg IP) was “Int (Intermediate activity = T/C ≤0.45 but >0.15)”, the “EFS T/C” value [4, 23] was over 2.4 and the “Median final RTV (CD45%)” value [4, 23] was 0.0. For the same molecule, the “Tumor volume T/C” value ([4]; 1 mg/kg IP, Day 21 or earlier) was 0.29, the “Panel rIC50/Line rIC50” value ([5]; TC-71) was 2.45 and the Relative in/out% ([5]; TC-71) was −99%. The “Ymin % (observed)” value ([5]; TC-71) was 0.01%, the IC50 ([5]; TC-71, 96 h, read-out: rIC50) was 0.11 nM and the AUC [6] was 1580 ng·h/mL. For the same molecule, the EFS activity ([7]; 1 mg/kg IP) was “High (High activity requires: (a) an EFS T/C >2; (b) a significant difference in EFS distributions, and (c) a net reduction in median tumor volume for animals in the treated group at the end of treatment as compared to at treatment initiation)”, the Response activity ([7]; 1 mg/kg IP) was “Int (intermediate activity by a score of ≥2 but <6)” and the T/C volume activity ([7]; 1 mg/kg IP) was “Int (Intermediate activity = T/C ≤0.45 but >0.15)”. The “EFS T/C” value [7, 23] was over 3.3, the “Median final RTV (CD45%)” value [7, 23] was 0.7 and the “Tumor volume T/C” value ([7]; 1 mg/kg IP, Day 21 or earlier) was 0.44. The EFS activity ([8]; 1 mg/kg IP) was “High (High activity requires: (a) an EFS T/C >2; (b) a significant difference in EFS distributions, and (c) a net reduction in median tumor volume for animals in the treated group at the end of treatment as compared to at treatment initiation)”, the Response activity ([8]; 1 mg/kg IP) was “High (A high level of activity is indicated by a score of 6 or more)” and the T/C volume activity ([8]; 1 mg/kg IP) was “Int (Intermediate activity = T/C ≤0.45 but >0.15)”. The “EFS T/C” value [8, 23] was over 2.3, the “Median final RTV (CD45%)” value [8, 23] was 0.5 and the “Tumor volume T/C” value ([8]; 1 mg/kg IP, Day 21 or earlier) was 0.25. The EFS activity ([9]; 1.5 mg/kg IP) was “High (High activity requires: (a) an EFS T/C >2; (b) a significant difference in EFS distributions, and (c) a net reduction in median tumor volume for animals in the treated group at the end of treatment as compared to at treatment initiation)”, the Response activity ([9]; 1.5 mg/kg IP) was “High (A high level of activity is indicated by a score of 6 or more)” and the “EFS T/C” value [9, 24] was over 4.7. The “Median final RTV (CD45%)” value ([9]; CD45%, 1.5 mg/kg IP) was 0.0%, the IC50 ([10]; 96 h, read-out: rIC50) was 2.37 nM and the “Panel rIC50/Line rIC50” value ([10]; CHLA-136) was 0.11. For the same molecule, the Relative in/out% ([10]; CHLA-136) was −65%, the “Ymin % (observed)” value ([10]; CHLA-136) was 9.96% and the EFS activity ([11]; 1 mg/kg IP) was “High (High activity requires: (a) an EFS T/C >2; (b) a significant difference in EFS distributions, and (c) a net reduction in median tumor volume for animals in the treated group at the end of treatment as compared to at treatment initiation)”. For the same molecule, the Response activity ([11]; 1 mg/kg IP) was “High (A high level of activity is indicated by a score of 6 or more)”, the T/C volume activity ([11]; 1 mg/kg IP) was “High (High activity = T/C ≤0.15)” and the “EFS T/C” value [11, 23] was over 4.3. The “Median final RTV (CD45%)” value [11, 23] was 0.0, the “Tumor volume T/C” value ([11]; 1 mg/kg IP, Day 21 or earlier) was 0.00 and the IC50 ([12]; Homo sapiens, RS4-11, 96 h, read-out: rIC50) was under 0.1 nM. The “Panel rIC50/Line rIC50” value ([12]; RS4;11) was over 2.74, the Relative in/out% ([12]; RS4;11) was −99% and the “Ymin % (observed)” value ([12]; RS4;11) was 0.22%. For the same molecule, the IC50 ([13]; Homo sapiens, Kasumi 1, 96 h, read-out: rIC50) was 4.11 nM, the “Panel rIC50/Line rIC50” value ([13]; Kasumi-1) was 0.07 and the Relative in/out% ([13]; Kasumi-1) was −86%. For the same molecule, the “Ymin % (observed)” value ([13]; Kasumi-1) was 3.92%, the EFS activity ([14]; 1.5 mg/kg IP) was “High (High activity requires: (a) an EFS T/C >2; (b) a significant difference in EFS distributions, and (c) a net reduction in median tumor volume for animals in the treated group at the end of treatment as compared to at treatment initiation)” and the Response activity ([14]; 1.5 mg/kg IP) was “High (A high level of activity is indicated by a score of 6 or more)”. The “EFS T/C” value [14, 24] was over 7.9, the “Median final RTV (CD45%)” value ([14]; CD45%, 1.5 mg/kg IP) was 0.0% and the IC50 ([15]; 96 h, read-out: rIC50) was 0.51 nM. The “Panel rIC50/Line rIC50” value ([15]; SJ-GBM2) was 0.53, the Relative in/out% ([15]; SJ-GBM2) was −95% and the “Ymin % (observed)” value ([15]; SJ-GBM2) was 0.46%. The EFS activity ([16]; 1.5 mg/kg IP) was “Int (Intermediate activity = criteria (a) and (b) above, but not having a net reduction in median tumor volume for treated animals at the end of the study)”, the Response activity ([16]; 1.5 mg/kg IP) was “High (A high level of activity is indicated by a score of 6 or more)” and the “EFS T/C” value [16, 24] was over 4.4. For the same molecule, the “Median final RTV (CD45%)” value ([16]; CD45%, 1.5 mg/kg IP) was 3.0%, the EFS activity ([17]; 1 mg/kg IP) was “High (High activity requires: (a) an EFS T/C >2; (b) a significant difference in EFS distributions, and (c) a net reduction in median tumor volume for animals in the treated group at the end of treatment as compared to at treatment initiation)” and the Response activity ([17]; 1 mg/kg IP) was “High (A high level of activity is indicated by a score of 6 or more)”. The T/C volume activity ([17]; 1 mg/kg IP) was “High (High activity = T/C ≤0.15)”, the “EFS T/C” value [17, 23] was over 3.8 and the “Median final RTV (CD45%)” value [17, 23] was 0.0. For the same molecule, the “Tumor volume T/C” value ([17]; 1 mg/kg IP, Day 21 or earlier) was 0.08, the EFS activity ([18]; 1 mg/kg IP) was “Int (Intermediate activity = criteria (a) and (b) above, but not having a net reduction in median tumor volume for treated animals at the end of the study)” and the Response activity ([18]; 1 mg/kg IP) was “High (A high level of activity is indicated by a score of 6 or more)”. The T/C volume activity ([18]; 1 mg/kg IP) was “High (High activity = T/C ≤0.15)”, the “EFS T/C” value [18, 23] was over 7.1 and the “Median final RTV (CD45%)” value [18, 23] was 3.8. For the same molecule, the “Tumor volume T/C” value ([18]; 1 mg/kg IP, Day 21 or earlier) was 0.07, the EFS activity ([19]; 1 mg/kg IP) was “Int (Intermediate activity = criteria (a) and (b) above, but not having a net reduction in median tumor volume for treated animals at the end of the study)” and the Response activity ([19]; 1 mg/kg IP) was “Int (intermediate activity by a score of ≥2 but <6)”. The T/C volume activity ([19]; 1 mg/kg IP) was “Low (Low activity = T/C >0.45)”, the “EFS T/C” value [19, 23] was over 3.2 and the “Median final RTV (CD45%)” value [19, 23] was 1.8. For the same molecule, the “Tumor volume T/C” value ([19]; 1 mg/kg IP, Day 21 or earlier) was 0.76, the EFS activity ([20]; 1 mg/kg IP) was “Low (Low activity = EFS T/C <2)” and the Response activity ([20]; 1 mg/kg IP) was “Low (low activity by a score of <2)”. For the same molecule, the T/C volume activity ([20]; 1 mg/kg IP) was “Low (Low activity = T/C >0.45)”, the “EFS T/C” value [20, 23] was 1.1 and the “Median final RTV (CD45%)” value [20, 23] was over 4. The Time to event [20, 23] was 7.9, the “Tumor volume T/C” value ([20]; 1 mg/kg IP, Day 21 or earlier) was 0.80 and the “Panel rIC50/Line rIC50” value ([21]; NB-1643) was 0.57. The Relative in/out% ([21]; NB-1643) was −97%, the “Ymin % (observed)” value ([21]; NB-1643) was 0.53% and the IC50 ([21]; NB-1643, 96 h, read-out: rIC50) was 0.47 nM. For the same molecule, the AUC [22] was 1,132 ng hour/ml.
